Experimental data from ChEMBL document CHEMBL3813692, “Discovery of a Fluorinated Enigmol Analog with Enhanced in Vivo Pharmacokinetic and Anti-Tumor Properties” (ACS Med Chem Lett, 2016).
Active and inactive are the calls of the source. No cut-off for these calls is given here.

Assays:
[1] = Drug uptake in pre-cannulated Sprague-Dawley rat kidney at 10 mg/kg administered via oral gavage after 24 hrs by LC-MS/MS analysis; format: ADME, organism-based; conditions: read-out: Drug uptake
Method in brief: (§1)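 After one 10 mg/kg oral gavage to SD rats (n = 4 per group), red blood cells, brain, lung, liver, kidney and prostate were harvested at 24 h. Drug levels were quantified by LC-MS/MS.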

[2] = Terminal half-life in pre-cannulated Sprague-Dawley rat at 2 mg/kg, iv after […] to 8 hrs by LC-MS/MS analysis; format: ADME, organism-based; conditions: in vivo, read-out: beta t1/2 (converted)
Method in brief: (§2)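 SD rats (n = 3–4 per group) received a single 2 mg/kg i.v. injection in PEG400/EtOH/Tween80/H2O (40:10:3:47). Plasma was sampled periodically and drug was quantified by LC-MS/MS. t1/2, Cl, Cmax and AUC were reported as mean ± SEM.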

[3] = Cytotoxicity against human PC3 cells assessed as reduction in cell viability after 24 hrs by WST-1 assay; format: functional, cell-based; conditions: PC-3, 24 h
Method in brief: (§3)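 Cells were exposed to compound for 24 h (n = 3–4), and viability was read as mitochondrial activity by WST-1. IC50 and IC90 were derived from concentration–response curves and reported as mean ± SEM.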

[4] = test system: PC-3; experiment: Antitumor activity against human PC3 cells xenografted in athymic NCr-nu/nu mouse assessed as tumor growth inhibition at 10 mg/kg, qd administered via oral gavage measured every 2 to 3 days; format: functional, organism-based
Method in brief: (§4)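 Nude mice with palpable subcutaneous PC-3 tumors (n = 9–11 per group) were dosed once daily by oral gavage. Study 1 used 3 or 10 mg/kg in 95:5 olive oil/EtOH vehicle; study 2 used 10 or 30 mg/kg in 95:5 PEG400/Tween80 vehicle. Tumor volume and body weight were measured periodically. Tumor growth was analysed by a repeated-measures linear mixed model with autoregressive covariance; weight change by one-way ANOVA with Sidak's test.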

[5] = Drug uptake in tumor of human PC3 cells xenografted in athymic NCr-nu/nu mouse at 10 mg/kg, qd administered via oral gavage measured 24 hrs post last dose by LC-MS/MS analysis; format: ADME, organism-based, Neoplasm, PC-3; conditions: read-out: Drug uptake
Method in brief: (§5)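 Tumors were harvested at the end of daily oral-gavage xenograft studies in nude mice bearing PC-3 tumors (3, 10 or 30 mg/kg). Drug accumulation in tumor was measured by LC-MS/MS and reported as mean ± SEM.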

[6] = Tmax in pre-cannulated Sprague-Dawley rat at 10 mg/kg administered via oral gavage after 0.5 to 24 hrs by LC-MS/MS analysis; format: ADME, organism-based; conditions: in vivo
Method in brief: (§6)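 A single 10 mg/kg oral gavage was given to SD rats (n = 4 per group). Vehicle was 90:10 olive oil/EtOH or 95:5 PEG400/Tween80, depending on the analog. Plasma was collected periodically and drug was measured by LC-MS/MS; data are mean ± SEM.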

[7] = Oral bioavailability in pre-cannulated Sprague-Dawley rat at 10 mg/kg administered via gavage after 0.5 to 24 hrs by LC-MS/MS analysis; format: ADME, organism-based; conditions: in vivo
[8] = Terminal half-life in pre-cannulated Sprague-Dawley rat at 10 mg/kg administered via oral gavage after 0.5 to 24 hrs by LC-MS/MS analysis; format: ADME, organism-based; conditions: in vivo, read-out: beta t1/2 (converted); method in brief: as §6
[9] = Drug uptake in pre-cannulated Sprague-Dawley rat brain at 10 mg/kg administered via oral gavage after 24 hrs by LC-MS/MS analysis; format: ADME, organism-based; conditions: read-out: Drug uptake; method in brief: as §1
[10] = test system: Plasma; experiment: Drug uptake in pre-cannulated Sprague-Dawley rat plasma at 10 mg/kg administered via oral gavage after 1 hr by LC-MS/MS analysis; format: ADME, organism-based; conditions: in vivo; method in brief: as §6
[11] = Drug uptake in pre-cannulated Sprague-Dawley rat liver at 10 mg/kg administered via oral gavage after 24 hrs by LC-MS/MS analysis; format: ADME, organism-based; conditions: read-out: Drug uptake; method in brief: as §1
[12] = Drug uptake in pre-cannulated Sprague-Dawley rat prostate gland at 10 mg/kg administered via oral gavage after 24 hrs by LC-MS/MS analysis; format: ADME, organism-based; conditions: read-out: Drug uptake; method in brief: as §1
[13] = test system: PC-3; experiment: Antitumor activity against human PC3 cells xenografted in athymic NCr-nu/nu mouse assessed as tumor growth inhibition at 3 mg/kg, qd administered via oral gavage measured every 2 to 3 days; format: functional, organism-based; method in brief: as §4
[14] = AUC(0 to t) in pre-cannulated Sprague-Dawley rat at 2 mg/kg, iv after […] to 8 hrs by LC-MS/MS analysis; format: ADME, organism-based; set-up: time upper 8 hr, dose 2 mg/kg, route intravenous; conditions: in vivo; method in brief: as §2
[15] = Clearance in pre-cannulated Sprague-Dawley rat at 2 mg/kg, iv after […] to 8 hrs by LC-MS/MS analysis; format: ADME, organism-based; conditions: in vivo; method in brief: as §2
[16] = Tmax in pre-cannulated Sprague-Dawley rat at 2 mg/kg, iv after […] to 8 hrs by LC-MS/MS analysis; format: ADME, organism-based; conditions: in vivo; method in brief: as §2
[17] = Octanol-buffer partition co-efficient, log D of the compound at 100 uM at pH 7.4 by shake-flask method; format: physicochemical
[18] = Cmax in pre-cannulated Sprague-Dawley rat at 10 mg/kg administered via oral gavage after 0.5 to 24 hrs by LC-MS/MS analysis; format: ADME, organism-based; set-up: dose 10 mg/kg, route oral; conditions: in vivo; method in brief: as §6
[19] = test system: LNCaP; experiment: Cytotoxicity against human LNCAP cells assessed as reduction in cell viability after 24 hrs by WST-1 assay; format: functional, cell-based; method in brief: as §3
[20] = AUC(0 to t) in pre-cannulated Sprague-Dawley rat at 10 mg/kg administered via oral gavage after 0.5 to 24 hrs by LC-MS/MS analysis; format: ADME, organism-based; set-up: time upper 24 hr, time lower 0.5 hr, dose 10 mg/kg, route oral; conditions: in vivo; method in brief: as §6
[21] = Cmax in pre-cannulated Sprague-Dawley rat at 2 mg/kg, iv after […] to 8 hrs by LC-MS/MS analysis; format: ADME, organism-based; set-up: dose 2 mg/kg, route intravenous; conditions: in vivo; method in brief: as §2
[22] = Drug uptake in pre-cannulated Sprague-Dawley rat lung at 10 mg/kg administered via oral gavage after 24 hrs by LC-MS/MS analysis; format: ADME, organism-based; conditions: read-out: Drug uptake; method in brief: as §1
[23] = Drug uptake in tumor of human PC3 cells xenografted in athymic NCr-nu/nu mouse at 3 mg/kg, qd administered via oral gavage measured 24 hrs post last dose by LC-MS/MS analysis; format: ADME, organism-based, Neoplasm, PC-3; conditions: read-out: Drug uptake; method in brief: as §5
[24] = test system: Mus musculus; experiment: Toxicity in athymic NCr-nu/nu mouse xenografted with human PC3 cells assessed as change in body weight at 10 mg/kg administered via oral gavage measured every 2 to 3 days; format: organism-based, PC-3; conditions: in vivo; method in brief: as §4
[25] = test system: Mus musculus; experiment: Toxicity in athymic NCr-nu/nu mouse xenografted with human PC3 cells assessed as change in body weight at 3 mg/kg administered via oral gavage measured every 2 to 3 days; format: organism-based, PC-3; conditions: in vivo; method in brief: as §4
[26] = Drug uptake in pre-cannulated Sprague-Dawley rat RBC at 10 mg/kg administered via oral gavage after 24 hrs by LC-MS/MS analysis; format: ADME, organism-based, Erythrocyte; conditions: red blood cells, read-out: Drug uptake; method in brief: as §1
[27] = Lipophilicity, log P of the compound; format: physicochemical; conditions: octanol/water
[28] = test system: Plasma; experiment: Drug uptake in pre-cannulated Sprague-Dawley rat plasma at 10 mg/kg administered via oral gavage after 2 hrs by LC-MS/MS analysis; format: ADME, organism-based; conditions: in vivo; method in brief: as §6
[29] = Drug uptake in tumor of human PC3 cells xenografted in athymic NCr-nu/nu mouse at 30 mg/kg, qd administered via oral gavage measured 24 hrs post last dose by LC-MS/MS analysis; format: ADME, organism-based, Neoplasm, PC-3; conditions: read-out: Drug uptake; method in brief: as §5
[30] = test system: Mus musculus; experiment: Toxicity in athymic NCr-nu/nu mouse xenografted with human PC3 cells assessed as change in body weight at 30 mg/kg administered via oral gavage measured every 2 to 3 days; format: organism-based, PC-3; conditions: in vivo; method in brief: as §4

SMILES | concentration at 24 h [1] [µM] | half-life [2] [h] | concentration at 24 h [5] [µM] | Tmax [6] [h] | bioavailability [7] [%] | half-life [8] [h] | concentration at 24 h [9] [µM] | concentration at 24 h [11] [µM] | concentration at 24 h [12] [µM] | AUC(0-t) [14] [µM·h] | clearance [15] [mL/min/kg] | Tmax [16] [min] | logD at 100 µM [17] | Cmax [18] [µM] | AUC(0-t) [20] [µM·h] | IC50 [3] [µM] | IC90 [3] [µM] | TGI [4] | IC50 [19] [µM] | IC90 [19] [µM] | also measured
CCCCCC(O)C(F)(F)F (stereo not given) |  |  |  |  |  |  |  |  |  |  |  |  |  |  |  |  |  |  |  |  | logP [27]: 1.14
CCCCCCCCCCCCC(F)(F)[C@H](O)C[C@H](O)[C@H](C)N | 14.8 | 5.7 | 23.6 | 8 | 10 | 9.9 | 16.1 | 9.29 | 6.94 | 2.91 | 34 | 4.8 | 1.73 | 0.119 | 1.47 | 11.7 | 15.3 | Active | 13.4 | 16.7 | Drug uptake [28]: Not Active; concentration at 24 h [29]: 62 µM; Activity [30]: Non-toxic; Cmax [21]: 4.4 µM; concentration at 24 h [22]: 44.5 µM; Activity [24]: Non-toxic; concentration at 24 h [26]: 0.936 µM
OC(F)(F)CF |  |  |  |  |  |  |  |  |  |  |  |  |  |  |  |  |  |  |  |  | logP [27]: 0.36

Further lines, with some results ahead:

concentration at 24 h [1] [µM] | half-life [2] [h] | concentration at 24 h [5] [µM] | Tmax [6] [h] | bioavailability [7] [%] | half-life [8] [h] | concentration at 24 h [9] [µM] | concentration at 24 h [11] [µM] | concentration at 24 h [12] [µM] | AUC(0-t) [14] [µM·h] | clearance [15] [mL/min/kg] | Tmax [16] [min] | logD at 100 µM [17] | Cmax [18] [µM] | AUC(0-t) [20] [µM·h] | SMILES | IC50 [3] [µM] | IC90 [3] [µM] | TGI [4] | IC50 [19] [µM] | IC90 [19] [µM] | also measured
1.35 | 4 | 1.6 | 8 | 11 | 8.3 | 3.25 | 1.06 | 0.766 | 1.45 | 76.2 | 4.8 | 3.5 | 0.0846 | 0.832 | CCCCCCCCCCCCC[C@H](O)C[C@H](O)[C@H](C)N [ENIGMOL] | 12.1 | 14 | Active | 11.7 | 19.6 | Drug uptake [10]: Not Active; TGI [13]: inactive; Cmax [21]: 2.45 µM; concentration at 24 h [22]: 5.34 µM; concentration at 24 h [23]: 1.05 µM; Activity [24]: Non-toxic; Activity [25]: Non-toxic; concentration at 24 h [26]: 0.041 µM
4.74 | 1.3 | 25.3 | 12 | 68 | 5.5 | 6.01 | 1.94 | 3.46 | 0.688 | 136 | 4.8 | 3.24 | 0.193 | 2.34 | C[C@H](N)[C@@H](O)C[C@@H](O)CCCCCCCCCCCCC(F)(F)F | 21.4 | 24.4 | inactive | 11.3 | 19.2 | Drug uptake [10]: Not Active; TGI [13]: inactive; Cmax [21]: 1.68 µM; concentration at 24 h [22]: 18.7 µM; concentration at 24 h [23]: 3.23 µM; Activity [24]: 11.6%; Activity [25]: Non-toxic; concentration at 24 h [26]: 0.153 µM
